Lipid droplet – inhibitors of hepatocyte lipid droplet formation, primary screen, imaging, high-throughput imaging, BODIPY stain. 0.4% of 240,000 active. inhibition, % at 6.5 µM. AML12 mouse hepatocytes, oleate lipid droplets. AID 1656, 2009;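 active means lipid droplet intensity inhibited by at least 50%, with more than 500 cells counted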
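Test system: AML12 hepatocytes (mouse); reagent: oleate loading, 100 µM; dosing: one dose, 6.5 µM compound; incubation: overnight exposure; signal: fluorescence imaging, 20x objective, two fields per well; read-out basis: % inhibition of corrected integrated BODIPY droplet signal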
XBP1 UPR activ – activators of adaptive XBP1 UPR arm, primary screen, cell-based, CHO-XBP1 luciferase reporter, luminescence, uHTS | IRE1-XBP1 UPR activation; percent of tunicamycin response, DMSO as zero | activation, % at 20 µM | 0.33% of 330,000 active;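 active means versus positive control, 20 µM dose yields 30% or more activation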
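Assay system: CHO-XBP1 luciferase reporter cells; Schedule: 6 h treatment, 37 °C; Detection: glow luminescence from Steady-Glo reagent; Benchmarks: high control tunicamycin 10 µg/mL final, low control DMSO vehicle only.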
CHOP UPR activ – activators of apoptotic CHOP UPR arm, primary screen, cell-based, CHO-CHOP luciferase reporter, luminescence, uHTS | UPR activation; percent of tunicamycin response over DMSO baseline | activation, % at 10 µM | 0.34% of 330,000 active;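 active means at 10 µM dose, activation of 40% or more, normalized to positive control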
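System: CHO CHOP reporter cells. Amount: 500 cells per well. Buffer or medium: F12 medium, 10% FBS. Compound dosing: one dose, 10 µM in 0.5% DMSO. Incubation: 6 h compound exposure at 37 °C after overnight seeding. Technique: Steady-Glo luciferase luminescence. Benchmarks: tunicamycin and DMSO controls.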
TMEM16A inh – TMEM16A chloride channel inhibitors, primary screen, cell-based, HTS; Anoctamin-1 (Mus musculus), Q8BHY3; HEK293 TMEM16A/YFP iodide influx fluorescence, ionomycin; 1.2% of 310,000 active; normalized B-score (activity score, 25-100; higher = stronger inhibition) at 10 µM;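 active means ratio plate-corrected score three or more library SD toward inhibition, starting fluorescence score within five deviations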;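 further: score derived from kinetic fluorescence span divided by baseline fluorescence per well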
Target sequence (Q8BHY3 whole entry, looked up): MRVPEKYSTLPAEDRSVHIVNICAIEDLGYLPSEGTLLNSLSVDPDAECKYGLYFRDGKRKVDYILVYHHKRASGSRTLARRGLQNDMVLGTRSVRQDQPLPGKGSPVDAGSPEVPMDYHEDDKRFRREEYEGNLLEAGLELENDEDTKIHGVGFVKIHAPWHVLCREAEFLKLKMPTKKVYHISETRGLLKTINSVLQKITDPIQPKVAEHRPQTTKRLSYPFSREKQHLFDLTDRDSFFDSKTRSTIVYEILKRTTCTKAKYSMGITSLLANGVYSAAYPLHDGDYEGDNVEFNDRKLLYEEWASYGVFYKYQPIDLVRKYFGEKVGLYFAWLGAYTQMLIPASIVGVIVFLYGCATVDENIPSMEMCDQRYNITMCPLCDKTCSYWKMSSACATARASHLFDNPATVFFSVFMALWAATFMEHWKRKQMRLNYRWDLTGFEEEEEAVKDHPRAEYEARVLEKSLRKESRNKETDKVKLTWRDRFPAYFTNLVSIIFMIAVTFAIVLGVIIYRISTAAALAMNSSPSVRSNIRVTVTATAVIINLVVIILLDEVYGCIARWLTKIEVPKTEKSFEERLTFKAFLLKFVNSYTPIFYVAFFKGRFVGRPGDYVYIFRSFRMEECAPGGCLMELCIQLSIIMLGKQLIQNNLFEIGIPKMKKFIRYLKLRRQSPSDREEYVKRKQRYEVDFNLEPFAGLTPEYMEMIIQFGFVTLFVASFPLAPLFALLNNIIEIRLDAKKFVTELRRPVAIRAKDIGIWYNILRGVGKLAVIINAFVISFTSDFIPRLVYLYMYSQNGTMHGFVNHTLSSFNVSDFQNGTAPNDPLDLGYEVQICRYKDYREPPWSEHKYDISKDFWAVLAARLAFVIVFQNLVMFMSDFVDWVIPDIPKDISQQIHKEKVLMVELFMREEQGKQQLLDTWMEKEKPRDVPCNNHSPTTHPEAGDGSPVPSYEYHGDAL
TMEM16A act – TMEM16A chloride channel activators or potentiators, primary screen, cell-based, HTS. HEK293 TMEM16A/YFP-H148Q/I152L, iodide quench fluorescence; hits give low values. B-score at 10 µM. Anoctamin-1 (Mus musculus), Q8BHY3. 0.3% of 340,000 active;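 active means fluorescence-ratio B-score plate-corrected deviation score at least 3 library SD below zero, with starting fluorescence score within 5 deviations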;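 further: channel opened by trigger with iodide after compound preincubation; score built on the fluorescence ratio of max minus min over baseline; more negative score means more quench and so TMEM16A activation or potentiation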
CHOP inh – inhibitors of CHOP promoter induction, primary screen, cell-based, unfolded protein response, luciferase reporter | inhibition, % at 10 µM | 3.8% of 220,000 active | AID 2732, 2010 | CHO-K1 CHOP-promoter luciferase, tunicamycin-induced, 15-18 h;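 active means compounds that reduced the stress-induced luciferase reporter signal by more than about 70% of percent inhibition, limit read from the data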
TMEM16A reconf – TMEM16A chloride channel inhibitors, confirmation, cell-based, re-confirmation. 39% of 2,300 active. AID 652189, 2013. HEK293 TMEM16A/YFP-H148Q, iodide quench fluorescence; ionomycin added to raise cell calcium. inhibition, % at 10 µM. shares compounds with TMEM16A inh;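 active means mean duplicate percent inhibition, scaled so buffer wells are 0 and the reference blocker 100, over three buffer SD above buffer mean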
TMEM16A Ca cntr – calcium mobilization in TMEM16A/YFP HEK293 cells, confirmation, counter-screen for TMEM16A inhibitor project; shares compounds with TMEM16A inh; 2% of 2,300 active; calcium response (% of ionomycin), % at 10 µM; Fluo4 calcium mobilization;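 active means duplicate-averaged calcium signal over 20% of the ionomycin maximum, relative to buffer baseline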;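 further: each well's signal is peak minus trough fluorescence divided by its pre-addition baseline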
YFP-HEK293 quench – iodide YFP quench changes in parental YFP-HEK293, counter-screen for TMEM16A inhibitor project, cell-based; shares compounds with TMEM16A inh; ionomycin; YFP ratio F(max-min)/F0 at 10 µM; 2,300 tested, under 10 active;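 active means yellow fluorescent protein signal ratio exceeding the buffer control mean by over 5 SD of those controls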;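 further: ratio is mean of duplicate wells from kinetic YFP trace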
ClC-1 rat inh – ClC-1 chloride channel inhibition, selectivity assay for TMEM16A inhibitor project, cell-based, voltage-dependent ClC-1. shares compounds with TMEM16A inh. CHO ClC-1-YFP, iodide influx fluorescence quench; iodide control reads 0, buffer control 100. ratio percent, % at 10 µM. 2,300 tested, under 10 active. AID 652236, 2013;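 active means duplicate-mean ratio percent above the mean of iodide-only control wells, which defines zero, plus 5 of their SD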;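 further: higher percent means stronger block of ClC-1 iodide influx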
A number is an active result; n = inactive; x = no result given. Sampled rows, rich in hits. Any-hit rate of the full collection: about 4.2%.

SMILES	Lipid droplet	XBP1 UPR activ	CHOP UPR activ	TMEM16A inh	TMEM16A act	CHOP inh	TMEM16A reconf	TMEM16A Ca cntr	YFP-HEK293 quench	ClC-1 rat inh
COc1ccc(N2CC(C(=O)Nc3cccnc3)CC2=O)cc1 (stereo not given)	n	n	n	n	n	x	x	x	x	x
Cc1nc2ccccc2cc1OCc1ccccc1	x	n	n	100	n	n	32.0%	n	n	n
Nc1cccc2c1C(=O)N(C(=O)c1ccco1)C2=O	n	n	n	n	n	n	x	x	x	x
CCOC(=O)CCc1c(C)c2ccc(OC(C)C(=O)OCC)c(C)c2oc1=O (stereo not given)	n	n	n	100	n	n	33.5%	n	n	n
Cc1cccc(CC(Cc2nc3ccccc3[nH]2)c2nc3ccccc3[nH]2)c1 (stereo not given)	n	n	n	100	n	n	39.0%	n	n	n
CC1CN(S(=O)(=O)c2ccc(Cl)c(S(=O)(=O)N3CC(C)OC(C)C3)c2)CC(C)O1 (stereo not given)	x	n	n	100	n	n	n	n	n	n
Cc1onc(-c2ccccc2)c1C(=O)Nc1ccc(Cl)c(S(=O)(=O)N2CCOCC2)c1	x	n	n	x	n	x	x	x	x	x
CCc1c(C)c(C#N)c2[nH]c3ccccc3n2c1=S	n	n	n	100	n	n	34%	n	n	n
O=C(CSc1nc2ccccc2[nH]1)N1CCN(c2ccc(F)cc2)CC1	n	n	n	n	n	n	x	x	x	x
CCCC1(CCC)NC(=O)N(CC(=O)Nc2cccc(OC)c2)C1=O	x	n	n	100	n	n	n	n	n	n
CN1C=CC(=C2C(=O)c3ccccc3C2=O)C=C1	x	n	n	x	x	n	x	x	x	x
Cc1ccccc1Cn1ccc(NC(=O)c2cnn3c2NC(c2ccccc2)CC3C(F)(F)F)n1 (stereo not given)	n	n	n	25	n	n	n	n	n	n
Cc1nn(C)c(C)c1S(=O)(=O)NCCc1ccc(Cl)cc1	n	n	n	n	n	x	x	x	x	x
CCc1ccc(N(CC(=O)NC(C)C)C(=O)CCC(=O)Nc2nccs2)cc1	n	n	n	n	n	x	x	x	x	x
Cc1nnc2ccc(N3CCCC3)nn12	n	n	n	25	n	n	n	n	n	n
CC(=O)NS(=O)(=O)c1ccc(NC(=O)c2ccccc2F)cc1	n	n	n	25	n	n	n	n	n	n
O=S(=O)(c1cccc2nonc12)N1CCCCCC1	n	n	n	n	n	n	n	n	n	n
COCCOc1ccc(C(F)(F)F)cc1NC(=O)c1ccc(C(F)(F)F)cc1	n	n	n	n	n	n	x	x	x	x
COc1cn(-c2ccccc2)nc1C(=O)Nc1ccc(C)cc1Cl	n	n	n	n	n	x	x	x	x	x
COc1ccc(C)cc1NC(=O)c1ccccc1NS(=O)(=O)c1ccc(Cl)s1	n	n	n	100	n	n	48.5%	n	n	n
Cc1ccc(-c2nc(CS(=O)(=O)CC(=O)N3CCc4ccccc4C3)c(C)o2)cc1	n	n	n	25	n	72.4	25.5%	n	n	n
CN(C)C(CNC(=O)CNC(=O)c1ccc2ccccc2c1)c1ccccc1 (stereo not given)	n	n	n	n	n	x	x	x	x	x
CCCCNC(=O)COC(=O)CNC(=O)c1cc(Cl)cc([N+](=O)[O-])c1	n	n	n	n	n	n	x	x	x	x
N#CC1=C(N)Oc2cc(N)ccc2C1c1ccccc1Cl (stereo not given)	n	n	n	n	n	x	x	x	x	x
COc1cccc(C(=O)Nc2cccc(-c3nnc(-c4ccco4)o3)c2)c1	x	n	n	25	n	n	23%	n	n	n
SMILES	Lipid droplet	XBP1 UPR activ	CHOP UPR activ	TMEM16A inh	TMEM16A act	CHOP inh	TMEM16A reconf	TMEM16A Ca cntr	YFP-HEK293 quench	ClC-1 rat inh
COc1ccc(CCNC(=S)N2CCC(Cc3ccccc3)CC2)cc1OC	n	n	n	100	n	n	n	n	n	n
NC(=O)CCS(=O)(=O)c1ccc(Cl)cc1	n	n	n	n	n	n	x	x	x	x
COCCSc1nnc(NC(=O)C2CC(=O)N(C3CCCC3)C2)s1 (stereo not given)	n	n	n	n	n	x	x	x	x	x
CCOC(=O)c1c(C)[nH]c(C(=O)N/N=C/c2cc([N+](=O)[O-])ccc2O)c1C	n	n	n	25	n	x	20%	n	n	n
CC(C)(C)OC(=O)N1CCC(NC(=O)c2nc[nH]c2C(=O)NC2CCN(C(=O)OC(C)(C)C)CC2)CC1	x	n	n	x	n	x	x	x	x	x
CCc1cc(=S)n2c([nH]c3ccccc32)c1C#N	n	n	n	100	n	n	26%	n	n	n
O=S(=O)(c1cccs1)N1CCC2(CC1)OCCN2S(=O)(=O)c1ccccc1	x	n	n	n	n	x	x	x	x	x
O=C(COC(=O)CSc1ccc(Cl)cc1)NCCc1ccccc1	x	n	n	x	n	x	x	x	x	x
COC(=O)C1=CN(CC2CCCO2)C=C(C(=O)OC)C1c1ccsc1 (stereo not given)	x	n	n	100	n	n	n	n	n	n
COc1ccc(S(=O)(=O)N2CCOc3ccccc32)cc1	x	n	n	n	n	x	x	x	x	x
COc1ccccc1-n1c(=O)oc2ccc(Cl)cc2c1=O	n	n	n	25	n	n	22.0%	n	n	n
O=C(N/N=C\c1cn(-c2ccccc2)nc1-c1ccccc1)c1ccc(Br)o1	x	n	n	n	n	n	x	x	x	x
Cc1nc(OCc2ccccc2)c2ccccc2n1	x	n	n	100	n	n	n	n	n	n
CC1CC(C)CN(CCCNC(=O)c2ccc3nc(N4CCCCC4)sc3c2)C1 (stereo not given)	n	n	n	100	n	x	n	n	n	n
CN(CC(=O)Nc1ccccc1Cl)C(=O)c1ccc(N2C(=O)CCC2=O)cc1	x	n	n	x	n	x	x	x	x	x

Bioassay records: PubChem, several laboratories
